ChEMBL document CHEMBL5032505, “Design, Synthesis, and Activity Evaluation of Stereoconfigured Tartarate Derivatives as Potential Anti-inflammatory Agents In Vitro and In Vivo” (J Med Chem, 2021)
The source made the active and inactive calls. The calls are words filed in the database; no cut-off is given here.

Legend:
[1] = Inhibition of soybean LOX using arachidonic acid as substrate incubated for 5 mins; design: species or system Glycine max
Summary of the method: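 Soybean lipoxygenase in assay buffer, compounds at 10⁻⁴–10⁻⁸ M from DMSO stocks, triplicate. Reaction started with arachidonic acid and shaken 5 min. Chromogen added, shaken 5 min more, absorbance read at 490 nm. Blanks were buffer + AA. % inhibition computed with chromogen extinction coefficient 9.47 mM⁻¹.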

[2] = biological target: T1, Prostaglandin G/H synthase 1 (Ovis aries) (UniProt P05979)
T1 sequence (whole entry): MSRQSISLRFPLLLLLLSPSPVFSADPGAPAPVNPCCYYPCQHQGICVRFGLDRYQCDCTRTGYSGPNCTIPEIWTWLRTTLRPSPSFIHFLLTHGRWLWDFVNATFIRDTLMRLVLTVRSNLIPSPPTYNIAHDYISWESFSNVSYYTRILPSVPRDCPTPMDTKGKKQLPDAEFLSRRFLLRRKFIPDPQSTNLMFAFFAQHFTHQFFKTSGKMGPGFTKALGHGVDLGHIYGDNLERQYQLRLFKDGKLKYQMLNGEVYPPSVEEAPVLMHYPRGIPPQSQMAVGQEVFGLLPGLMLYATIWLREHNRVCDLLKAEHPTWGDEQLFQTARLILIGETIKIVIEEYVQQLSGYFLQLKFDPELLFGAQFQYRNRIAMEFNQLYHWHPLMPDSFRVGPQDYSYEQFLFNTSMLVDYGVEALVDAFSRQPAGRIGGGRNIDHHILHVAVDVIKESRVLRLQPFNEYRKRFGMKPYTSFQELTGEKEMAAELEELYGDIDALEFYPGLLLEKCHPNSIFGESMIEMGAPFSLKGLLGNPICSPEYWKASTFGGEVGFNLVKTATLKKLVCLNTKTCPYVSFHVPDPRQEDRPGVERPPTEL

Glycine max [3] = tested on: Glycine max
Mus musculus [4] = assay: Analgesic activity in Swiss albino mouse assessed as inhibition of acetic acid-induced writhing at 5 mg/kg, ip preincubated for 30 mins with L-arginine followed by compound addition for 30 mins prior to acetic acid challenge and measured after 30 mins; format: functional, organism-based; conditions: time 60.0 min
[5] = AUC (0 to t) in Swiss albino mouse at 10 mg/kg, ip measured upto 24 hrs by LC-MS analysis; format: ADME, organism-based; design: route intraperitoneal, dose 10 mg/kg, time <=24; conditions: in vivo
Summary of the method: (§1)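 Swiss albino mice (25−35 g), either sex, 10 groups of three. 10 mg/kg suspended in 0.1% CMC, given i.p. Ketamine anaesthesia (50 mg/kg i.p.). Jugular vein blood taken at 30, 45, 60 min and 2, 3, 4, 6, 8, 11, 24 h into heparinised tubes, triplicate samples per time point.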

Mus musculus [6] = assay: Sedative activity in Swiss albino mouse at 300 mg/kg, po after 1 hr; format: ADME, organism-based; conditions: in vivo
Summary of the method: (§2)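 Acute oral toxicity in Swiss albino mice fasted 4 h, three per group, vehicle control group alongside. Single 300 mg/kg oral dose, continuous observation for 4 h, then periodic checks over 14 days.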

Mus musculus [7] = assay: Antiinflammatory activity in Swiss albino mouse model of carrageenan-induced paw edema assessed as reduction in paw thickness at 5 mg/kg, administered 30 mins prior to carrageenan challenge and measured upto 360 mins relative to control; format: functional; design: scale not given: the % may be the effect or the level left; conditions: time 390 min, 6.5 h
Summary of the method: (§3)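 100 μL freshly prepared 1% carrageenan injected into the subplantar hind paw, with indomethacin (10 mg/kg) or test compound given 30 min before. Dose–response arm used 0.5, 2.5, 5, 10, 20 mg/kg. Six animals per group. Paw thickness (mm) read at 15, 30, 60, 120, 180, 240, 300, 360 min. Result expressed as % decrease versus control.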

Glycine max [8] = assay: Binding affinity to soybean 5-LOX assessed as change in entropy by isothermal titration calorimetry
Summary of the method: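 ITC at 25 °C in 0.1 M Tris buffer. Ligand at 100 μM in DMSO:Tris (1:9) titrated from a syringe stirred at 500 rpm into enzyme in the sample cell, 120 s spacing. 40 × 1 μL injections, except COX-1 at 20 × 2 μL. Buffer-only control titrations were subtracted.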

Mus musculus [9] = assay: Analgesic activity in Swiss albino mouse assessed as inhibition of acetic acid-induced writhing at 5 mg/kg, ip preincubated for 30 mins with substance P followed by compound addition for 30 mins prior to acetic acid challenge and measured after 30 mins; format: functional, organism-based; conditions: time 60.0 min
[10] = biological target: T1, Prostaglandin G/H synthase 1 (Ovis aries); remark: listed apart in the source
Mus musculus [11] = assay: Sedative activity in Swiss albino mouse at 300 mg/kg, po after 2 hrs; format: ADME, organism-based; conditions: in vivo; summary of the method: as §2
[12] = biological target: T2, Prostaglandin G/H synthase 1 (Ovis aries, UniProt P05979); assay: Inhibition of ovine COX-1 using arachidonic acid as substrate preincubated for 10 mins followed by substrate addition and measured after 2 mins by EIA
T2 sequence (P05979 whole entry): T1 sequence (whole entry)
Summary of the method: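 COX-1 EIA run at 10⁻⁴–10⁻⁸ M in triplicate. Enzyme with heme in reaction buffer plus inhibitor, incubated 10 min at 37 °C. Boiled (3 min) enzyme served as background. Prostaglandin output quantified to give IC50.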

[13] = biological target: T1, Prostaglandin G/H synthase 1 (Ovis aries); remark: listed apart in the source
Mus musculus [14] = assay: Antiinflammatory activity against Swiss albino mouse assessed as reduction in carragenan-induced paw edema at 0.5 mg/kg treated 30 mins prior to carrageenan challenge and measured upto 360 mins relative to control; format: functional; design: scale not given: the % may be the effect or the level left; conditions: time 390 min, 6.5 h; summary of the method: as §3
Albumin = Albumin (Homo sapiens, UniProt P02768); assay: Binding affinity to HSA assessed as change in enthalpy by isothermal titration calorimetry
[15] = biological target: T3, Prostaglandin G/H synthase 2 (Homo sapiens) (UniProt P35354)
T3 sequence (whole entry): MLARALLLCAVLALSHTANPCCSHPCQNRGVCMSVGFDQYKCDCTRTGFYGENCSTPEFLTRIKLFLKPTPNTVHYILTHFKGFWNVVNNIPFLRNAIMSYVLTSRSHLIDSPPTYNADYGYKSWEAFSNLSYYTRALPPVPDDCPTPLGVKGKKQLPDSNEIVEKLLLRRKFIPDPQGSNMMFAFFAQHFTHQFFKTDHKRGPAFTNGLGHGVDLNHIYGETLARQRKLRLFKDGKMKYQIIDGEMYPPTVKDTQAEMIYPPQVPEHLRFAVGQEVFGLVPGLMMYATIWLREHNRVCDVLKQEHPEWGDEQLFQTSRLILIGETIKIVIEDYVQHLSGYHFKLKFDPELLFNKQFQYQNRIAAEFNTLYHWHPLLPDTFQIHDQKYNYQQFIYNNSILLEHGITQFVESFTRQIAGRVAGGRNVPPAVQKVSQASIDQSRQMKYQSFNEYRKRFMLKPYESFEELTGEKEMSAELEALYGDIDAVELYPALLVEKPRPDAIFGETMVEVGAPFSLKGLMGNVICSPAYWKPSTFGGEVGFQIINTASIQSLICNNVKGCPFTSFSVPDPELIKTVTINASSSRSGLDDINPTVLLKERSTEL

[16] = Half life in Swiss albino mouse at 10 mg/kg, ip measured upto 24 hrs by LC-MS analysis; format: ADME, organism-based; conditions: in vivo; summary of the method: as §1

Chain of Albumin (P02768 whole entry): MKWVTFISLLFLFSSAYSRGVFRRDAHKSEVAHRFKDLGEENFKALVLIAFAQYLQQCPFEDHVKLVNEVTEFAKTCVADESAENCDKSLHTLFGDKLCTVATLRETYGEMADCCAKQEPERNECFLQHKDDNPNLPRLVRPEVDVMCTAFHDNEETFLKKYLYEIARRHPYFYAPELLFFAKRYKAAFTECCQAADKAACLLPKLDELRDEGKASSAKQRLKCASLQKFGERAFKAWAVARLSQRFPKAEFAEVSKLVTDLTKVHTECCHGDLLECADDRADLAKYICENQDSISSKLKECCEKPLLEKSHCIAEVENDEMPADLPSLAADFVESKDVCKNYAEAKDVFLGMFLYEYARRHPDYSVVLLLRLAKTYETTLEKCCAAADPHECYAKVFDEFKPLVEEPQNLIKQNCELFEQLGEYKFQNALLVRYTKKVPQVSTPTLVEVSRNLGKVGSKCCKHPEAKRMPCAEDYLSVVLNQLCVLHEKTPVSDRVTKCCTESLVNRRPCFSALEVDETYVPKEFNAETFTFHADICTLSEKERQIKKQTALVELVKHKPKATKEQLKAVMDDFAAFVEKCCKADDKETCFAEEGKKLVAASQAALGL

- IC50 [1]: 0.007 µM
- deltaH [2]: -600 kcal/mol
- Ka (Glycine max [3]): 1.33 10^5/M
- AUC(0-t) at 24 h [5]: 241 µg·h/mL
- TdeltaS (Glycine max [8]): -2.99 kcal/mol
- deltaG [10]: -5.02 kcal/mol
- IC50 [12]: 0.3 µM
- Ka [13]: 1.64 10^3/M
- deltaH (Albumin): -264 kcal/mol
- TdeltaS [15]: -2.57 kcal/mol
- half-life [16]: 8.74 h
SMILES: O=C(O)Cn1nncc1CO[C@@H](C(=O)O)[C@@H](OCc1cnnn1CC(=O)O)C(=O)O
- Activity (Mus musculus [4]): Active
- Activity (Mus musculus [6]): Toxic
- Activity (Mus musculus [7]): 33%
- Activity (Mus musculus [9]): inactive
- Activity (Mus musculus [11]): Non-Toxic
- Activity (Mus musculus [14]): 2%
